ChEMBL document CHEMBL3576806, “Design and synthesis of novel arctigenin analogues for the amelioration of metabolic disorders” (ACS Med Chem Lett, 2015)
Calls of active or inactive are those of the source. The calls are words filed in the database; no cut-off is given here.

Key:
L6 [1] = experiment: Increase in glucose uptake in rat L6 cells at 1.5 uM pre-treated with compound for 30 mins using 2-deoxy-D-[1,2-3H]glucose and measured after 2 hrs by liquid scintillation counting method; assay type: functional
Method in brief: (§1)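 L6 myotubes exposed to compound for 2 h at 1.5, 3, 6, 12 or 24 μM; 2-deoxyglucose uptake expressed as fold over untreated control; 3 μM (−)-arctigenin run alongside as positive control; mean ± SEM of 3 independent experiments.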

L6 [2] = experiment: Increase in glucose uptake in rat L6 cells at 1.5 uM pre-treated with compound for 30 mins using 2-deoxy-D-[1,2-3H]glucose and measured after 2 hrs in presence of 3 uM (-)-arctigenin by liquid scintillation counting method; assay type: functional; method in brief: as §1
L6 [3] = experiment: Ratio of glucose uptake in rat L6 cells at 1.5 uM after 2 hrs to glucose uptake in rat L6 cells at 1.5 uM after 2 hrs in presence of 3 uM (-)-arctigenin; assay type: functional
Method in brief: (§2)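 Glucose uptake in L6 myotubes after 2 h compound exposure divided by uptake with the 3 μM (−)-arctigenin positive control run in parallel.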

L6 [4] = experiment: Increase in glucose uptake in rat L6 cells at 6 uM pre-treated with compound for 30 mins using 2-deoxy-D-[1,2-3H]glucose and measured after 2 hrs […] by liquid scintillation counting method; assay type: functional; method in brief: as §1
L6 [5] = experiment: Increase in glucose uptake in rat L6 cells at 6 uM pre-treated with compound for 30 mins using 2-deoxy-D-[1,2-3H]glucose and measured after 2 hrs by liquid scintillation counting method; assay type: functional; method in brief: as §1
L6 [6] = experiment: Ratio of glucose uptake in rat L6 cells at 6 uM after 2 hrs to glucose uptake in rat L6 cells at 6 uM after 2 hrs in presence of 3 uM (-)-arctigenin; assay type: functional; method in brief: as §2
L6 [7] = experiment: Increase in glucose uptake in rat L6 cells at 3 uM […] using 2-deoxy-D-[1,2-3H]glucose and measured after 2 hrs […] by liquid scintillation counting method; assay type: functional; method in brief: as §1
L6 [8] = experiment: Ratio of glucose uptake in rat L6 cells at 3 uM after 2 hrs to glucose uptake in rat L6 cells at 3 uM after 2 hrs in presence of 3 uM (-)-arctigenin; assay type: functional; method in brief: as §2
L6 [9] = experiment: Increase in glucose uptake in rat L6 cells at 3 uM pre-treated with compound for 30 mins using 2-deoxy-D-[1,2-3H]glucose and measured after 2 hrs by liquid scintillation counting method; assay type: functional; method in brief: as §1
L6 [10] = experiment: Ratio of glucose uptake in rat L6 cells at 12 uM after 2 hrs to glucose uptake in rat L6 cells at 12 uM after 2 hrs in presence of 3 uM (-)-arctigenin; assay type: functional; method in brief: as §2
L6 [11] = experiment: Increase in glucose uptake in rat L6 cells at 12 uM pre-treated with compound for 30 mins using 2-deoxy-D-[1,2-3H]glucose and measured after 2 hrs by liquid scintillation counting method; assay type: functional; method in brief: as §1
L6 [12] = experiment: Increase in glucose uptake in rat L6 cells at 12 uM pre-treated with compound for 30 mins using 2-deoxy-D-[1,2-3H]glucose and measured after 2 hrs […] by liquid scintillation counting method; assay type: functional; method in brief: as §1
L6 [13] = experiment: Increase in glucose uptake in rat L6 cells at 0.75 uM to 3 uM pre-treated with compound for 30 mins using 2-deoxy-D-[1,2-3H]glucose and measured after 2 hrs by liquid scintillation counting method; assay type: functional, cell-based
L6 [14] = experiment: Induction of AMPK activation in rat L6 cells assessed as increase in ACC phosphorylation at 1.5 uM incubated for 2 hrs by Western blotting method; assay type: cell-based
Method in brief: (§3)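 L6 myotubes treated 2 h at the stated concentrations; phosphorylated AMPK and phosphorylated ACC detected by immunoblot.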

L6 [15] = experiment: Increase in glucose uptake in rat L6 cells pre-treated with compound for 30 mins using 2-deoxy-D-[1,2-3H]glucose and measured after 2 hrs in presence of 10 uM AMPK inhibitor compound-C by liquid scintillation counting method; assay type: functional, cell-based
Method in brief: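 L6 myotube 2-deoxyglucose uptake after compound exposure, tested with and without the AMPK inhibitor compound C; mean ± SEM, n = 3 independent experiments.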

L6 [16] = experiment: Induction of AMPK phosphorylation in rat L6 cells at 3 uM incubated for 2 hrs by Western blotting method; assay type: cell-based; method in brief: as §3
L6 [17] = experiment: Induction of fatty acid oxidation in rat L6 cells at 6 uM using [9,10-3H(N)]-palmitic acid incubated for 2 hrs; assay type: functional, cell-based
Method in brief: (§4)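 Fatty acid oxidation measured in L6 myotubes after compound treatment, also with compound C to block AMPK; mean ± SEM, n = 3 independent experiments.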

L6 [18] = experiment: Induction of fatty acid oxidation in rat L6 cells using [9,10-3H(N)]-palmitic acid incubated for 2 hrs in presence of AMPK inhibitor compound-C; assay type: functional, cell-based; method in brief: as §4
L6 [19] = experiment: Induction of depolarization of mitochondrial membrane potential in rat L6 cells incubated for 10 mins by fluorescence based assay; assay type: functional, cell-based
Method in brief: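 L6 myotubes treated 10 min over a concentration series; mitochondrial membrane potential (Δψm) depolarization measured; mean ± SEM, n = 3 independent experiments.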

[20] = Tmax in ob/ob mouse at 50 mg/kg, ip measured after 0.5 to 24 hrs; assay type: ADME, organism-based; conditions: in vivo
L6 [21] = experiment: Induction of AMPK activation in rat L6 cells assessed as increase in ACC phosphorylation at 3 uM incubated for 2 hrs by Western blotting method; assay type: cell-based; method in brief: as §3
L6 [22] = experiment: Increase in glucose uptake in rat L6 cells at 3 umol/L pre-treated with compound for 30 mins using 2-deoxy-D-[1,2-3H]glucose and measured after 2 hrs by liquid scintillation counting method relative to control; assay type: functional; method in brief: as §1
L6 [23] = experiment: Induction of AMPK phosphorylation in rat L6 cells at 1.5 uM incubated for 2 hrs by Western blotting method; assay type: cell-based; method in brief: as §3

Question: For `COc1ccc(C[C@H]2COC(=O)[C@@H]2Cc2ccc(F)cc2)cc1OC`, which Activity (L6 [1]) is on record?
Answer: Its Activity is 116.4%.

Question: And the Activity (L6 [2])?
Answer: The Activity was 239.6%.

Question: What about the Ratio (L6 [3]) of the same molecule?
Answer: Its Ratio is 0.486.

Question: For `COc1cc(C[C@H]2C(=O)OC[C@@H]2Cc2cc(OC)c(OC)c(OC)c2)ccc1O`, which Activity (L6 [4]) is on record?
Answer: The Activity was 233.9%.

Question: What about the Activity (L6 [5]) of the same molecule?
Answer: Its Activity is 128.8%.

Question: And the Ratio (L6 [6])?
Answer: The Ratio was 0.551.

Question: With `COc1ccccc1C[C@H]1C(=O)OC[C@@H]1Cc1ccc(OC)c(OC)c1` as the molecule, how does the Activity (L6 [7]) read?
Answer: The Activity was 190.1%.

Question: And the Ratio (L6 [8])?
Answer: The Ratio was 0.512.

Question: What about the Activity (L6 [9]) of the same molecule?
Answer: Its Activity is 97.4%.

Question: Which results are given for `COc1cccc(C[C@H]2C(=O)OC[C@@H]2Cc2ccc(OC)c(OC)c2)c1`?
Answer: Ratio (L6 [10]): 0.564; Activity (L6 [11]): 119.2%; Activity (L6 [12]): 211.3%

Question: What does the source list for `COc1cc(CC2C(=O)OCC2Cc2ccc(OC)c(OC)c2)ccc1O` (racemic)?
Answer: Activity (L6 [13]): Dose-dependent effect; Activity (L6 [14]): Active; Activity (L6 [15]): inactive; Activity (L6 [16]): Active; Activity (L6 [17]): Active; Activity (L6 [18]): inactive; Activity (L6 [19]): Dose-dependent effect; Tmax [20]: 30 min; Activity (L6 [21]): Active; fold change (FC) (L6 [22]): 1.62; Activity (L6 [23]): Active

Question: With `COc1cccc(C[C@H]2COC(=O)[C@@H]2Cc2ccc(O)c(OC)c2)c1` as the molecule, how does the Activity (L6 [1]) read?
Answer: Its Activity is 121.2%.

Question: What about the Activity (L6 [2]) of the same molecule?
Answer: Its Activity is 241%.

Question: What about the Ratio (L6 [3]) of the same molecule?
Answer: Its Ratio is 0.503.
